{
  "source": "ChEMBL document CHEMBL2203081",
  "about": "(Bioorg Med Chem Lett, 2012)",
  "key": {"[1]": {"target": "Serine/threonine-protein kinase DCLK2 (Homo sapiens) (UniProt Q8N568)", "sequence (Q8N568 whole entry)": "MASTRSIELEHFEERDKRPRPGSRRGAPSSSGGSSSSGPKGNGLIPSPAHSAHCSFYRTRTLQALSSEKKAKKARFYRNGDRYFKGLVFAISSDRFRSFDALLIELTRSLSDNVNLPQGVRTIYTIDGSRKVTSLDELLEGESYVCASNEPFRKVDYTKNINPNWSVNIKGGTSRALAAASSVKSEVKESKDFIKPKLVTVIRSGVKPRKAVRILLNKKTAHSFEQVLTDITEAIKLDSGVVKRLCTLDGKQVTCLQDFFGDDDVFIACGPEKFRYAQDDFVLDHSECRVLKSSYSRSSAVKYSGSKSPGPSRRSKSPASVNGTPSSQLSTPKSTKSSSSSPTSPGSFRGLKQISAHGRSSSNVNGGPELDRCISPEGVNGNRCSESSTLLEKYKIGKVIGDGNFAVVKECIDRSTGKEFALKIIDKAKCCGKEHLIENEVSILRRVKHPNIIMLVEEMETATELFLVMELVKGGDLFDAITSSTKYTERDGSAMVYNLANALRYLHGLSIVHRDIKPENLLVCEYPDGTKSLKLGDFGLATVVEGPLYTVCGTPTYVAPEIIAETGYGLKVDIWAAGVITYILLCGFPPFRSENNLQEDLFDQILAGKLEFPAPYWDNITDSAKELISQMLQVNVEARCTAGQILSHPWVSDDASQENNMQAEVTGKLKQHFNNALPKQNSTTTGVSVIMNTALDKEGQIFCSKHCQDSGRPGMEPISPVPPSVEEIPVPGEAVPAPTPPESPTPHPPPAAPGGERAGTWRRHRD", "test": "Inhibition of DCAMKL2 assessed as residual activity at 10 uM relative to control", "outline": "(§1)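 Competition kinase-binding assay (KINOMEscan) across a non-redundant panel of 329 kinases beyond the radiometric panel; residual binding expressed relative to control.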"}, "[2]": {"target": "Ephrin type-A receptor 8 (Homo sapiens) (UniProt P29322)", "test": "Inhibition of EPHA8 assessed as residual activity at 10 uM relative to control", "outline": "as §1"}, "[3]": {"target": "ALK tyrosine kinase receptor (Homo sapiens) (UniProt Q9UM73)", "test": "Inhibition of ALK assessed as residual activity at 10 uM relative to control"}, "[4]": {"target": "Focal adhesion kinase 1 (Homo sapiens) (UniProt Q05397)", "sequence (Q05397 2-1052 limits assumed)": "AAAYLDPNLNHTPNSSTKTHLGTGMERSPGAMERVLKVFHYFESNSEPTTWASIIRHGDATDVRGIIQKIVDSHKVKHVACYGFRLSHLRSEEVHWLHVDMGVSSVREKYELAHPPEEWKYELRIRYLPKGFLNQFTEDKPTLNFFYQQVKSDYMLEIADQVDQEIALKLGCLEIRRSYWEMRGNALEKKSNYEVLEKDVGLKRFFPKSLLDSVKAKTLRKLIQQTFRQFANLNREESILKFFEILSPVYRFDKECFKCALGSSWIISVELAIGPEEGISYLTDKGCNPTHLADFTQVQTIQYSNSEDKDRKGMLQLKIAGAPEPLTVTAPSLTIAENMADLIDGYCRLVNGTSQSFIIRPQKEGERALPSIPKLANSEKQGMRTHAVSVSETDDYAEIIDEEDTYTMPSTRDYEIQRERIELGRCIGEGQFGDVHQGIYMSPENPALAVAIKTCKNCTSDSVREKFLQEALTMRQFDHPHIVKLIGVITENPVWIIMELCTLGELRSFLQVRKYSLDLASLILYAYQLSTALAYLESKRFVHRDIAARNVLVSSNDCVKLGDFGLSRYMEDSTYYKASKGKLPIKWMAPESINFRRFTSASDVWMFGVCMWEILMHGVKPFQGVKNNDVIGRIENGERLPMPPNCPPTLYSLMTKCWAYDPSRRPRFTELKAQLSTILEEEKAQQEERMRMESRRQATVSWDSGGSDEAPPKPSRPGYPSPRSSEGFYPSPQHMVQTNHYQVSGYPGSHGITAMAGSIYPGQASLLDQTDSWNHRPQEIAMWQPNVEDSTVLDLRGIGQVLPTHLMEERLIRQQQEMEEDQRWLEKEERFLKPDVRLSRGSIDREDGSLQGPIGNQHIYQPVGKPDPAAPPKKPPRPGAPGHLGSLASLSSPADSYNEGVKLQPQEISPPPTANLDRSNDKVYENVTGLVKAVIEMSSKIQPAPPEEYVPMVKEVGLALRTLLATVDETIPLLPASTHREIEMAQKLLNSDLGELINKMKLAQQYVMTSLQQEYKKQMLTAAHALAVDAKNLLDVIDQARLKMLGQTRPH", "test": "Inhibition of FAK assessed as residual activity at 10 uM relative to control"}, "[5]": {"target": "Cyclin-dependent kinase 14 (Homo sapiens) (UniProt O94921)", "sequence (O94921 whole entry)": "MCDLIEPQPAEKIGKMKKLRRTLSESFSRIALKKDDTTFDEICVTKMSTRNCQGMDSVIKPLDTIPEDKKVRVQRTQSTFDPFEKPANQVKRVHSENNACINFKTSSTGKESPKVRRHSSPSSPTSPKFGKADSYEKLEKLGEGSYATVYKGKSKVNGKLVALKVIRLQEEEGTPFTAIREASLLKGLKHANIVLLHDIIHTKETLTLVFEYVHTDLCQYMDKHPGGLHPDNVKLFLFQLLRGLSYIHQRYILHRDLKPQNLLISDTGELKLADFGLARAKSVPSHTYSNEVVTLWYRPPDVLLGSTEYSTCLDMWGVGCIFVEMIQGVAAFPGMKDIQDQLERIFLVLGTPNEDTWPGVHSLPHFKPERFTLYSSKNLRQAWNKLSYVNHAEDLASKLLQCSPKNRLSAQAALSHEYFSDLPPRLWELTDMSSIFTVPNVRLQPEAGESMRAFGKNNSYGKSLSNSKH", "test": "Inhibition of PFTK1 assessed as residual activity at 10 uM relative to control"}, "[6]": {"target": "Serine/threonine-protein kinase Nek6 (Homo sapiens) (UniProt Q9HC98)", "sequence (Q9HC98 whole entry)": "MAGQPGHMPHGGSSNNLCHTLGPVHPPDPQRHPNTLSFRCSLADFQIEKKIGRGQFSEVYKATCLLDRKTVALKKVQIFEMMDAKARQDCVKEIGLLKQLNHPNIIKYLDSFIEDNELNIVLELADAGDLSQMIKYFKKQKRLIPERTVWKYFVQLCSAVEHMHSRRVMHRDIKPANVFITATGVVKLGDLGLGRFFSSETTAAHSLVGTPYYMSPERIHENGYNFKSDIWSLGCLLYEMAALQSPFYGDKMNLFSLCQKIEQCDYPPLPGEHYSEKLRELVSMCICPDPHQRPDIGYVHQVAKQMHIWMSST", "test": "Inhibition of NEK6 assessed as residual activity at 10 uM"}, "[7]": {"target": "Serine/threonine-protein kinase 17B (Homo sapiens) (UniProt O94768)", "sequence (O94768 whole entry)": "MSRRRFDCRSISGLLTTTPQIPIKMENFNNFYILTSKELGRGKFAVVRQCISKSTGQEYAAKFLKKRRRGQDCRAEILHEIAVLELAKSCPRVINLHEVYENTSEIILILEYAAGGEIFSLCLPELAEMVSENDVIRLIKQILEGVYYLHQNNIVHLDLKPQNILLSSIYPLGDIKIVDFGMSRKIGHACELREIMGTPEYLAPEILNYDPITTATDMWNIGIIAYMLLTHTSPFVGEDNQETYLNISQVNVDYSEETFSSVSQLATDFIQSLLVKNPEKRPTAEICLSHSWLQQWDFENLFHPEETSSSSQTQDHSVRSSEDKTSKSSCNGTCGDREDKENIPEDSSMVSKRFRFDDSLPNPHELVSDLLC", "test": "Inhibition of DRAK2 assessed as residual activity at 10 uM relative to control", "outline": "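Radioactivity-based enzymatic assay of kinase activity, run as part of a 131-kinase profiling panel at the National Centre for Protein Kinase Profiling, Dundee.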"}, "[8]": {"target": "Tyrosine-protein kinase Fer (Homo sapiens) (UniProt P16591)", "sequence (P16591 whole entry, looked up)": "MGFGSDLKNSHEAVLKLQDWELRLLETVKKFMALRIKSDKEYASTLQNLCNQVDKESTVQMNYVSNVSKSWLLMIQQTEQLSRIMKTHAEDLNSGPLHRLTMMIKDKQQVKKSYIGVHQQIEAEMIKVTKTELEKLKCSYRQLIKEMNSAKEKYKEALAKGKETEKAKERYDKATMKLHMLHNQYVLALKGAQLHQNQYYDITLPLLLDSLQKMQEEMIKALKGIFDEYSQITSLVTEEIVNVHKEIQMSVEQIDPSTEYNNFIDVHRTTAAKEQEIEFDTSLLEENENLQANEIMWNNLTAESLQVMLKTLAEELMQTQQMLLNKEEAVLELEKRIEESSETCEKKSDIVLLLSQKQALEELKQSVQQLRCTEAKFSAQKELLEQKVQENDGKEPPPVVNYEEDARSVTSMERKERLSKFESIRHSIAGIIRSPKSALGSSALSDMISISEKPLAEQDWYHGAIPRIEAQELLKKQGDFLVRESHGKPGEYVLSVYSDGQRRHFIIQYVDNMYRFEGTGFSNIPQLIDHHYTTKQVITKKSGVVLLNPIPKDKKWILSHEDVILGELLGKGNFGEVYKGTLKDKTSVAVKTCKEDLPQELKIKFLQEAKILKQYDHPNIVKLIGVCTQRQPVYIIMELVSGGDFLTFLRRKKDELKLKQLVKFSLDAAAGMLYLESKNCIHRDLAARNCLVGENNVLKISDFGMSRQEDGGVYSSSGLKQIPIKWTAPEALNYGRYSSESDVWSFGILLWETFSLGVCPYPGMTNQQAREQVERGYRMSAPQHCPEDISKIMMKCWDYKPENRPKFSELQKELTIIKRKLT", "test": "Inhibition of FER assessed as residual activity at 10 uM relative to control"}, "Brain": {"system": "Brain", "test": "AUClast in Swiss albino mouse brain at 10 mg/kg, po", "assay_type": "ADME, organism-based", "set-up": "time 0 - last, dose 10 mg/kg, route oral", "conditions": "in vivo", "outline": "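Male Swiss Albino mice, single dose given intravenously (1 mg/kg) or orally (10 mg/kg). Drug measured in plasma and brain, with AUClast taken for each. The brain/plasma ratio is based on AUClast, and oral bioavailability is derived from the IV and PO plasma data.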"}, "[9]": {"target": "Mast/stem cell growth factor receptor Kit (Homo sapiens) (UniProt P10721)", "sequence (P10721 whole entry)": "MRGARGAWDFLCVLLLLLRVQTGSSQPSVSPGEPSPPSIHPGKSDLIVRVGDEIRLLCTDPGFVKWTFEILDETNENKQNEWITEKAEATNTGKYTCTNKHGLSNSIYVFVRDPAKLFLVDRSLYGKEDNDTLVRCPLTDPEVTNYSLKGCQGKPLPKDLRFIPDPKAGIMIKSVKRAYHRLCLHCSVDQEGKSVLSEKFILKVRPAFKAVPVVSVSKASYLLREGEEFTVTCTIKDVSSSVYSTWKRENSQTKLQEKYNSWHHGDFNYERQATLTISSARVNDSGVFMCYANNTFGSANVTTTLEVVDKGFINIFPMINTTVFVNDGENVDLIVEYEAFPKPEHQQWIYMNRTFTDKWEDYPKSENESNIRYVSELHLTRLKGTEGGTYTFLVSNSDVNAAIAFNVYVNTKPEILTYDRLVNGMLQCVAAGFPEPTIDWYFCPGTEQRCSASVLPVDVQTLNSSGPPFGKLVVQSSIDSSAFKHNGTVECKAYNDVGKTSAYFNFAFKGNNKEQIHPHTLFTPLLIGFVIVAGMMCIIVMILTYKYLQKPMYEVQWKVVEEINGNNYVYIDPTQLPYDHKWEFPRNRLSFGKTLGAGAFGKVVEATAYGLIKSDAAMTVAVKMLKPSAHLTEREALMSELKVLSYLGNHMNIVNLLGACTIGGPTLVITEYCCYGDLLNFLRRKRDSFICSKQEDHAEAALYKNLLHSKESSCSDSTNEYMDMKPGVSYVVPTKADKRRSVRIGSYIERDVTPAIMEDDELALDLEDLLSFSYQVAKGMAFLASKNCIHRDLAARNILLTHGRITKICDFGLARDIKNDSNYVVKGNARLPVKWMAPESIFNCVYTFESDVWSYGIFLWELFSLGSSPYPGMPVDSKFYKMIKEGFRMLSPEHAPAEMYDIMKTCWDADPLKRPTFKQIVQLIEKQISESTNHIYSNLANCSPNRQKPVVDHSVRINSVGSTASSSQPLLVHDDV", "test": "Inhibition of KIT assessed as residual activity at 10 uM relative to control"}, "[10]": {"target": "T1, Ephrin type-B receptor 3 (Homo sapiens) (UniProt P54753)", "T1 sequence (whole entry)": "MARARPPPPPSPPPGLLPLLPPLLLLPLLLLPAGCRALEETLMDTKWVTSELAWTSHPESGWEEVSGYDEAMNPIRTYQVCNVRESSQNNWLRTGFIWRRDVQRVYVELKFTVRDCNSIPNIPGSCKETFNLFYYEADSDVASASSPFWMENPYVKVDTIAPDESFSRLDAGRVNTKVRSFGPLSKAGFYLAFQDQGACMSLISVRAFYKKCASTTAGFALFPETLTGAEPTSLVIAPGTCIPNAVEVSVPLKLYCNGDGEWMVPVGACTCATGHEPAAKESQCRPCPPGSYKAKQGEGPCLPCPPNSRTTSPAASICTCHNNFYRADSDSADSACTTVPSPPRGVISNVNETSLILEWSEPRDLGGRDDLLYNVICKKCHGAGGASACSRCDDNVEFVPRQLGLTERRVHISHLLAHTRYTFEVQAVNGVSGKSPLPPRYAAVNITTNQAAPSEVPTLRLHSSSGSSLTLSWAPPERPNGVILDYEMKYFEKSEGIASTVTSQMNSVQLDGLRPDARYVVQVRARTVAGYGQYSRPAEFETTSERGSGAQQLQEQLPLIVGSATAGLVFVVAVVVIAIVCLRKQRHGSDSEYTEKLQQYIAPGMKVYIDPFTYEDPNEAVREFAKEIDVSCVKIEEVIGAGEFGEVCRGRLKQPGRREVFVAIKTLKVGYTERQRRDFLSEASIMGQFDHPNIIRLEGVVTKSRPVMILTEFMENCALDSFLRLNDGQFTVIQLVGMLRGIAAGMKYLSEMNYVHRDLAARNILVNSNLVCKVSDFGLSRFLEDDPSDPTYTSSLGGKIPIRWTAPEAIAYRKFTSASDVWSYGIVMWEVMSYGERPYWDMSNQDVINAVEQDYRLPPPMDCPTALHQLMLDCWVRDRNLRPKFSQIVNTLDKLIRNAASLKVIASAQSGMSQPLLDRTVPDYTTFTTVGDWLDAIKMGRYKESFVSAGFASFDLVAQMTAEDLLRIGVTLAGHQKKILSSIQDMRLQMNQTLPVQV", "test": "Inhibition of EPH-B3 assessed as residual activity at 1 uM", "outline": "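Standard radioactivity-based enzymatic kinase assays on a 131-kinase panel run by the Dundee profiling service; residual kinase activity recorded.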"}, "[11]": {"target": "Serine/threonine-protein kinase N2 (Homo sapiens) (UniProt Q16513)", "test": "Inhibition of PKN2 assessed as residual activity at 10 uM relative to control"}, "[12]": {"target": "Tyrosine-protein kinase SYK (Homo sapiens) (UniProt P43405)", "test": "Inhibition of SYK assessed as residual activity at 10 uM"}},
  "data": [
    {"smiles": "O=C(Nc1cccnc1)c1cc(-c2ccnc(F)c2)ccc1OCc1ccccc1", "values": [
      {"measurement": "Activity", "setting": "[1]", "value": 48, "unit": "%"},
      {"measurement": "Activity", "setting": "[2]", "value": 52, "unit": "%"},
      {"measurement": "Activity", "setting": "[3]", "value": 7.2, "unit": "%"},
      {"measurement": "Activity", "setting": "[4]", "value": 63, "unit": "%"},
      {"measurement": "Activity", "setting": "[5]", "value": 80, "unit": "%"},
      {"measurement": "Activity", "setting": "[6]", "value": 65, "unit": "%"},
      {"measurement": "Activity", "setting": "[7]", "value": 72, "unit": "%"},
      {"measurement": "Activity", "setting": "[8]", "value": 67, "unit": "%"},
      {"measurement": "AUClast", "setting": "Brain", "value": 1539.4, "unit": "ng·h/mL"},
      {"measurement": "Activity", "setting": "[9]", "value": 39, "unit": "%"},
      {"measurement": "Activity", "setting": "[10]", "value": 121, "unit": "%"},
      {"measurement": "Activity", "setting": "[11]", "value": 20, "unit": "%"},
      {"measurement": "Activity", "setting": "[12]", "value": 125, "unit": "%"}
    ]}
  ]
}
